In article PMC7265153 (The Journal of infection, 2019):
Converted amounts (≈) assume the structure as drawn. “And” between values parts separate entries of the source, which are not always exact repeats. Identical values can stand only once. Like-named read-outs stand apart in the source and are kept apart here. Where a SMILES comes first, the peptide text is derived from it. Bridges are numbered along the chain shown (N, C = ends). [ ]: non-standard residue; d: D form. The star is where a group is joined. X1 = CC[C@H](C)CCCCC(=O)*; Dab = NCC[C@H](N)C(=O)O

Key:
P. aeruginosa [1] = format: cell-based; conditions: Pseudomonas aeruginosa
In short: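 Extremely drug-resistant clinical isolates from patients with urinary tract infection. Species identification and susceptibility testing were done by microdilution on the automated breakpoint panel for non-fermenting Gram-negative bacteria. Colistin MIC was determined by microdilution in cation-adjusted Mueller-Hinton broth, with isolates scored susceptible at MIC ≤ 2 mg/L per CLSI.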

[2] = cited from earlier work
MDR-GNB = conditions: cited from earlier work
XDR P. aeruginosa [3] = format: in vivo, human
Acute kidney injury = format: in vivo, human; conditions: for AKI at EOT: F (Failure) / AKI at EOT: I (Injury) / AKI at EOT: R (Risk): among patients with AKI
XDR P. aeruginosa [4] = experiment: Plasma AUC/MIC, fAUC/MIC of formed colistin and attainment of PK/PD targets; format: in vivo, human
P. aeruginosa [5] = conditions: study performed in Spain; cited from earlier work
[6] = in vivo; cited from earlier work
XDR P. aeruginosa [7] = format: cell-based, Pseudomonas aeruginosa
[8] = CMS ≥ 6 million IU/day (n = 12)
[9] = all patients, RIFLE class among patients with AKI
[10] = included patients with clinical failure (n = 2)

NCC[C@H](O)C(=O)N[C@@H]1C[C@H](N)[C@@H](O[C@H]2O[C@H](CN)[C@@H](O)[C@H](O)[C@H]2O)[C@H](O)[C@H]1O[C@H]1O[C@H](CO)[C@@H](O)[C@H](N)[C@H]1O [amikacin]
MIC (P. aeruginosa [1]): 16 µg/mL (≈ 27.3 µM)

C[C@@H](O)[C@H]1C(=O)N2C(C(=O)O)=C(S[C@@H]3CN[C@H](C(=O)N(C)C)C3)[C@H](C)[C@H]12 [meropenem]
MIC (P. aeruginosa [1]): ≥ 8 µg/mL

Colistimethate sodium [CMS]
CMS dose eliminated in the urine [2]: 60–70% | rate of CMS conversion into colistin ([2]; young volunteers, single dose of 1 million IU (80 mg) CMS): 30% | CMS excreted in urine ([2]; young volunteers, single dose of 1 million IU (80 mg) CMS, on average): 70% | Clinical cure (MDR-GNB; 13 patients with UTI caused by XDR P. aeruginosa): 84.6% | rate of clinical cure in UTI caused by MDR-GNB (MDR-GNB; recent clinical studies): 50 to 92% | Clinical cure in patients with pyelonephritis (XDR P. aeruginosa [3]; 9 patients diagnosed with pyelonephritis, six (66.7%) on combined therapy): All of them achieved clinical cure | Microbiological clearance (XDR P. aeruginosa [3]; 23 patients with microbiological follow up): 19 (82.6) n (%) | Clinical cure (XDR P. aeruginosa [3]; CMS < 3 million IU/day (n = 6)): 6 (100) n (%) | Clinical cure (XDR P. aeruginosa [3]; CMS ≥ 3 million IU/day (n = 9)): 8 (88.9) n (%) | Clinical cure (XDR P. aeruginosa [3]; [8]): 11 (91.7) n (%) | Clinical cure (XDR P. aeruginosa [3]; CMS ≥ 9 million IU/day (n = 6)): 6 (100) n (%) | Clinical cure (XDR P. aeruginosa [3]; all patients n = 33 (42.4% on combined antibiotic therapy)): 31 (93.9) n (%) | AKI at EOT (Acute kidney injury; CMS < 3 million IU/day (n = 6)): 2 (33.3) n (%) | AKI at EOT: F (Failure) (Acute kidney injury; CMS < 3 million IU/day (n = 6)): 0 (0) n (%) | AKI at EOT: I (Injury) (Acute kidney injury; CMS < 3 million IU/day (n = 6)): 1 (50) n (%) | AKI at EOT: R (Risk) (Acute kidney injury; CMS < 3 million IU/day (n = 6)): 1 (50) n (%) | AKI at EOT (Acute kidney injury; CMS ≥ 3 million IU/day (n = 9)): 3 (33.3) n (%) | AKI at EOT: F (Failure) (Acute kidney injury; CMS ≥ 3 million IU/day (n = 9)): 1 (33.3) n (%) | AKI at EOT: I (Injury) (Acute kidney injury; CMS ≥ 3 million IU/day (n = 9)): 2 (66.6) n (%) | AKI at EOT: R (Risk) (Acute kidney injury; CMS ≥ 3 million IU/day (n = 9)): 0 (0) n (%) | AKI at EOT (Acute kidney injury; [8]): 4 (33.3) n (%) | AKI at EOT: F (Failure) (Acute kidney injury; [8]): 0 (0) n (%) | AKI at EOT: I (Injury) (Acute kidney injury; [8]): 3 (75) n (%) | AKI at EOT: R (Risk) (Acute kidney injury; [8]): 1 (25) n (%) | AKI at EOT (Acute kidney injury; CMS ≥ 9 million IU/day (n = 6)): 1 (16.7) n (%) | AKI at EOT: F (Failure) (Acute kidney injury; CMS ≥ 9 million IU/day (n = 6)): 1 (100) n (%) | AKI at EOT: I (Injury) (Acute kidney injury; CMS ≥ 9 million IU/day (n = 6)): 0 (0) n (%) | AKI at EOT: R (Risk) (Acute kidney injury; CMS ≥ 9 million IU/day (n = 6)): 0 (0) n (%) | AKI at the end of treatment (Acute kidney injury; all patients n = 33, RIFLE criteria): 10 (30.3%) n (%) and 10 (30.3) n (%) | AKI at the end of treatment: F (Failure) (Acute kidney injury; [9]): 2 (22.2) n (%) | AKI at the end of treatment: I (Injury) (Acute kidney injury; [9]): 5 (55.5) n (%) | AKI at end of treatment (Acute kidney injury; included patients with clinical cure (n = 31)): 9 (29) n (%) | AKI at end of treatment (Acute kidney injury; [10]): 1 (50) n (%)

CC[C@H](C)CCCCC(=O)N[C@@H](CCN)C(=O)N[C@H](C(=O)N[C@@H](CCN)C(=O)N[C@H]1CCNC(=O)[C@H]([C@@H](C)O)NC(=O)[C@H](CCN)NC(=O)[C@H](CCN)NC(=O)[C@H](CC(C)C)NC(=O)[C@@H](CC(C)C)NC(=O)[C@H](CCN)NC1=O)[C@@H](C)O [colistin] (X1-[Dab]T[Dab][Dab][Dab][dL]L[Dab][Dab]T; lactam 4-C)
patients with microbiological clearance who had reached an AUC/MIC of 60 mg·h/L (XDR P. aeruginosa [4]; 7/19 patients): 36.8% | patients with pyelonephritis reaching Css,avg above 2.5 mg/L (XDR P. aeruginosa [4]; 9 patients diagnosed with pyelonephritis): none of them reached a Css,avg above 2.5 mg/L | patients with pyelonephritis achieving AUC/MIC > 60 mg·h/L (XDR P. aeruginosa [4]; 9 patients diagnosed with pyelonephritis, 1 patient): 11.1% | AUC/MIC > 60 mg∙h/L (XDR P. aeruginosa [4]; CMS < 3 million IU/day (n = 6)): 2 (33.3) n (%) | AUC/MIC > 60 mg∙h/L (XDR P. aeruginosa [4]; CMS ≥ 3 million IU/day (n = 9)): 1 (11.1) n (%) | AUC/MIC > 60 mg∙h/L (XDR P. aeruginosa [4]; [8]): 5 (41.7) n (%) | AUC/MIC > 60 mg∙h/L (XDR P. aeruginosa [4]; CMS ≥ 9 million IU/day (n = 6)): 3 (50) n (%) | AUC/MIC ≥ 60 mg∙h/L (XDR P. aeruginosa [4]; all patients n = 33): 11 (33.3) n (%) | fAUC/MIC (XDR P. aeruginosa [4]; all patients n = 33, unbound fraction 0.5, mean ± standard deviation, SD): 30.2 ± 28.2 | fAUC/MIC (XDR P. aeruginosa [4]; included patients with clinical cure (n = 31), median (interquartile range)): 21.5 (5.04–124.8) | Css > 2,5 mg/L (XDR P. aeruginosa [4]; [10]): 1 (50) 1 (50) n (%) | fAUC/MIC (XDR P. aeruginosa [4]; included patients with clinical failure (n = 2), median (interquartile range)): 47.4 (7.44–87.4) | Css > 2,5 mg/L (XDR P. aeruginosa [4]; patients treated with colistin alone, clinical cure (n=17)): 1 (5.9) n (%) | fAUC/MIC (XDR P. aeruginosa [4]; patients treated with colistin alone, clinical cure (n=17), median (interquartile range)): 16.8 (4.8–81.6) | fAUC/MIC (XDR P. aeruginosa [4]; patients with AKI at EOT (n = 10), median (interquartile range)): 48.4 (14.4–124.8) | fAUC/MIC (XDR P. aeruginosa [4]; patients without AKI at EOT (n = 23), median (interquartile range)): 13.7 (4.8–58.1) | patients with colistin in urine much higher than in plasma ([2]; 11 of 12 patients treated with CMS): 91.7% | concentrations of formed colistin in urine ([2]; 12 patients treated with CMS, maximum): up to 95.4 mg/L | concentrations of formed colistin in plasma ([2]; 12 patients treated with CMS, median (IQR <0.2–1.4 mg/L)): 900 ng/mL | half-life ([2]; assumed for reaching steady state): approximately 14 h | unbound fraction for colistin in human plasma ([2]; human plasma): 0.5 | MIC50/90 values (P. aeruginosa [5]): 2 µg/mL (≈ 1.71 µM) | clinical cure rate in patients diagnosed with UTI (MDR-GNB; retrospective study, low-dose colistin): 83.3% | Css,avg associated with a higher risk of AKI at EOT [6]: > 2420 ng/mL | rate of colistin-associated nephrotoxicity [6]: 40–50% | MIC50 (XDR P. aeruginosa [7]): 0.5 µg/mL (≈ 0.428 µM) | MIC90 (XDR P. aeruginosa [7]): 2 µg/mL (≈ 1.71 µM) | emergence of colistin-resistant isolates (XDR P. aeruginosa [3]; during the next 30 days after treatment): no colistin-resistant isolates were detected | Odds ratio (95% CI) of Css for nephrotoxicity at EOT (Acute kidney injury; multivariate logistic regression, P = 0.074): 4.36 (0.86–20)

CC(C)(O/N=C(\C(=O)N[C@@H]1C(=O)N2C(C(=O)[O-])=C(C[n+]3ccccc3)CS[C@H]12)c1csc(N)n1)C(=O)O [ceftazidime]
MIC (P. aeruginosa [1]): 16 µg/mL (≈ 29.3 µM)
